pIC50: −log10 of the molar value.
How the values were obtained:
Rattus norvegicus [1] = assay: ET-1 induced increase in mean arterial pressure following 1 mg/kg oral administration of compound; format: functional, Artery
Rattus norvegicus [2] = assay: Effect of compound on heart rate activity of spontaneously hypertensive rats after single oral administration of 1 mg/Kg dose; format: functional
Outline: (§1)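 Conscious spontaneously hypertensive rats were given a single oral dose at 12:00, with 5% arabic gum as the control vehicle. Heart rate and motor activity were monitored by telemetry. Change from a 3 h predrug period (9:00-12:00) was expressed as AUC0-12h (12:00-24:00). n = 6-13 per group, mean ± SEM, ANOVA with Dunnett's test vs control.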

Rattus norvegicus [3] = assay: Compound was evaluated for AUC after treatment with oral dose of 2 mgkg to male wistar rats; format: ADME, organism-based; parameters: dose 2 mgkg, route oral; conditions: in vivo, 2 mg/kg
Outline: (§2)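 Male and female Wistar rats, n = 3 per group, received a single dose of either 1 mg/kg iv or 2 mg/kg orally. Plasma levels were followed after dosing. Half-life was taken over the interval 1-8 h post administration. Oral bioavailability was derived against the iv data.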

Rattus norvegicus [4] = assay: Effect of compound on heart rate activity of spontaneously hypertensive rats after single oral administration of 10 mg/Kg dose; format: functional; outline: as §1
[5] = target: T1, Endothelin receptor type B (Sus scrofa, UniProt P35463); assay: In vitro ability to inhibit specific [125I]ET1 binding to porcine kidney (inner medulla) membranes Endothelin B receptor
T1 sequence (P35463 whole entry): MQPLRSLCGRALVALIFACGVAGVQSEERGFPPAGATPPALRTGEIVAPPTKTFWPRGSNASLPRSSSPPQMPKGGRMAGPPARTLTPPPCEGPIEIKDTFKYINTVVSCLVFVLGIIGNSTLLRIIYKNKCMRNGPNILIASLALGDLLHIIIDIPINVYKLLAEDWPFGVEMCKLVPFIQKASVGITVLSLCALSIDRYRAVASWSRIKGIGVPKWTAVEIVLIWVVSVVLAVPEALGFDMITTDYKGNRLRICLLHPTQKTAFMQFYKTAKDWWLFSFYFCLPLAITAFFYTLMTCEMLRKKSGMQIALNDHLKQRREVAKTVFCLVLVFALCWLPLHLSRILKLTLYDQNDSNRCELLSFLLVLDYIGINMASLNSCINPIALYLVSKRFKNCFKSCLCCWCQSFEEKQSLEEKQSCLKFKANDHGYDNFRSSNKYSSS

[6] = Compound was evaluated for clearance after treatment with iv dose of 1 mgkg to female wistar rats; format: ADME, organism-based; parameters: dose 1 mgkg, route intravenous; conditions: rat, in vivo, 1 mg/kg; outline: as §2
Rattus norvegicus [7] = assay: Effect of compound on motor activity of spontaneously hypertensive rats after single oral administration of 0.03 mg/Kg dose; format: functional; outline: as §1
[8] = Compound was evaluated for AUC after treatment with oral dose of 2 mgkg to female cynomolgus monkey; format: ADME; conditions: cercopithecidae, in vivo
Outline: (§3)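 A female cynomolgus monkey (n = 1) received a single dose of either 1 mg/kg iv or 2 mg/kg orally. Plasma concentration-time data gave Cmax, tmax, AUC, clearance and Vss. Half-life was calculated over 1-8 h post administration.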

Rattus norvegicus [9] = assay: Effect of compound on heart rate activity of spontaneously hypertensive rats after single oral administration of 30 mg/Kg dose; format: functional; outline: as §1
[10] = Compound was evaluated for volume of distribution (steady state) after treatment with iv dose of 1 mgkg to female cynomolgus monkey; format: ADME, organism-based; parameters: dose 1 mgkg, route intravenous; conditions: cercopithecidae, in vivo, 1 mg/kg, read-out: Vss; outline: as §3
[11] = Compound was evaluated for volume of distribution (steady state) after treatment with iv dose of 1 mgkg to female wistar rats; format: ADME, organism-based; parameters: dose 1 mgkg, route intravenous; conditions: rat, in vivo, 1 mg/kg, read-out: Vss; outline: as §2
[12] = Compound was evaluated for clearance after treatment with iv dose of 1 mgkg to male wistar rats; format: ADME, organism-based; parameters: dose 1 mgkg, route intravenous; conditions: rat, in vivo, 1 mg/kg; outline: as §2
Rattus norvegicus [13] = assay: Compound was evaluated for AUC after treatment with iv dose of 1 mgkg to male wistar rats; format: ADME, organism-based; parameters: dose 1 mgkg, route intravenous; conditions: in vivo, 1 mg/kg; outline: as §2
Rattus norvegicus [14] = assay: Compound was evaluated for AUC after treatment with oral dose of 2 mgkg to female wistar rats; format: ADME, organism-based; parameters: dose 2 mgkg, route oral; conditions: in vivo, 2 mg/kg; outline: as §2
[15] = Compound was evaluated for half life after treatment with iv dose of 1 mgkg to male wistar rats; format: ADME, organism-based; parameters: dose 1 mgkg, route intravenous; conditions: rat, in vivo, 1 mg/kg; outline: as §2
[16] = Compound was evaluated for maximum time to reach Cmax after treatment with oral dose of 2 mgkg to female cynomolgus monkey; format: ADME, organism-based; parameters: dose 2 mgkg, route oral; conditions: cercopithecidae, in vivo, 2 mg/kg; outline: as §3
[17] = Compound was evaluated for AUC after treatment with iv dose of 1 mgkg to female cynomolgus monkey; format: ADME, organism-based; parameters: dose 1 mgkg, route intravenous; conditions: cercopithecidae, in vivo, 1 mg/kg; outline: as §3
Rattus norvegicus [18] = assay: ET-1 induced increase in mean arterial pressure following 3 mg/kg oral administration of compound; format: functional, Artery
Rattus norvegicus [19] = assay: ET-1 induced increase in mean arterial pressure following 0.3 mg/kg oral administration of compound; format: functional, Artery
Oryctolagus cuniculus = species on record: Oryctolagus cuniculus; assay: Compound was evaluated for the functional assay performed by obtaining sarafotoxin 6c concentration-response curves [pA2(ETB)] in isolated rabbit jugularis vein
Rattus norvegicus [20] = assay: Effect of compound on motor activity of spontaneously hypertensive rats after single oral administration of 10 mg/Kg dose; format: functional; outline: as §1
Rattus norvegicus [21] = assay: Effect of compound on heart rate activity of spontaneously hypertensive rats after single oral administration of 0.3 mg/Kg dose; format: functional; outline: as §1
Rattus norvegicus [22] = assay: Effect of compound on motor activity of spontaneously hypertensive rats after single oral administration of 0.1 mg/Kg dose; format: functional; outline: as §1
Rattus norvegicus [23] = assay: Compound was evaluated for AUC after treatment with iv dose of 1 mgkg to female wistar rats; format: ADME, organism-based; parameters: dose 1 mgkg, route intravenous; conditions: in vivo, 1 mg/kg; outline: as §2
Rattus norvegicus [24] = assay: Effect of compound on motor activity of spontaneously hypertensive rats after single oral administration of 3 mg/Kg dose; format: functional; outline: as §1
[25] = Compound was evaluated for clearance after treatment with iv dose of 1 mgkg to female cynomolgus monkey; format: ADME, organism-based; parameters: dose 1 mgkg, route intravenous; conditions: cercopithecidae, in vivo, 1 mg/kg; outline: as §3
[26] = Compound was evaluated for volume of distribution (steady state) after treatment with iv dose of 1 mgkg to male wistar rats; format: ADME, organism-based; parameters: dose 1 mgkg, route intravenous; conditions: rat, in vivo, 1 mg/kg, read-out: Vss; outline: as §2
Rattus norvegicus [27] = assay: Effect of compound on heart rate activity of spontaneously hypertensive rats after single oral administration of 0.03 mg/Kg dose; format: functional; outline: as §1
Rattus norvegicus [28] = assay: Effect of compound on heart rate activity of spontaneously hypertensive rats after single oral administration of 0.1 mg/Kg dose; format: functional; outline: as §1
[29] = Compound was evaluated for maximum concentration after treatment with oral dose of 2 mgkg to male wistar rats; format: ADME, organism-based; parameters: dose 2 mgkg, route oral; conditions: rat, in vivo, 2 mg/kg; outline: as §2
Rattus norvegicus [30] = assay: Effect of compound on motor activity of spontaneously hypertensive rats after single oral administration of 1 mg/Kg dose; format: functional; outline: as §1
[31] = Compound was evaluated for maximum concentration after treatment with oral dose of 2 mgkg to female cynomolgus monkey; format: ADME, organism-based; parameters: dose 2 mgkg, route oral; conditions: cercopithecidae, in vivo, 2 mg/kg; outline: as §3
Rattus norvegicus [32] = assay: Effect of compound on motor activity of spontaneously hypertensive rats after single oral administration of 0.3 mg/Kg dose; format: functional; outline: as §1
[33] = Compound was evaluated for half-life after treatment with iv dose of 1 mgkg to female cynomolgus monkey; format: ADME, organism-based; parameters: dose 1 mgkg, route intravenous; conditions: cercopithecidae, in vivo, 1 mg/kg; outline: as §3
Rattus norvegicus [34] = assay: Effect of compound on heart rate activity of spontaneously hypertensive rats after single oral administration of 3 mg/Kg dose; format: functional; outline: as §1
Rattus norvegicus [35] = assay: ET-1 induced increase in mean arterial pressure following 0.1 mg/kg oral administration of compound; format: functional, Artery
[36] = Compound was evaluated for half life after treatment with iv dose of 1 mgkg to female wistar rats; format: ADME, organism-based; parameters: dose 1 mgkg, route intravenous; conditions: rat, in vivo, 1 mg/kg; outline: as §2
Rattus norvegicus [37] = species on record: Rattus norvegicus; assay: Compound was evaluated for the functional assay performed by obtaining ET-1 concentration-response curves [pA2(ETA)] in isolated rat aortic rings; conditions: Aorta, read-out: pA2 (converted)
Outline: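 Functional ETA assay: ET-1 concentration-response curves in isolated rat aortic rings with the endothelium removed. Antagonism is expressed as pA2.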

[38] = Compound was evaluated for maximum concentration after treatment with oral dose of 2 mgkg to female wistar rats; format: ADME, organism-based; parameters: dose 2 mgkg, route oral; conditions: rat, in vivo, 2 mg/kg; outline: as §2
Rattus norvegicus [39] = assay: Effect of compound on motor activity of spontaneously hypertensive rats after single oral administration of 30 mg/Kg dose; format: functional; outline: as §1
Endothelin-1 receptor = target: T2, Endothelin-1 receptor (Rattus norvegicus, UniProt P26684); assay: In vitro ability to inhibit specific [125I]ET1 binding to rat aorta membranes Endothelin A receptor; format: tissue-based
T2 sequence (P26684 whole entry): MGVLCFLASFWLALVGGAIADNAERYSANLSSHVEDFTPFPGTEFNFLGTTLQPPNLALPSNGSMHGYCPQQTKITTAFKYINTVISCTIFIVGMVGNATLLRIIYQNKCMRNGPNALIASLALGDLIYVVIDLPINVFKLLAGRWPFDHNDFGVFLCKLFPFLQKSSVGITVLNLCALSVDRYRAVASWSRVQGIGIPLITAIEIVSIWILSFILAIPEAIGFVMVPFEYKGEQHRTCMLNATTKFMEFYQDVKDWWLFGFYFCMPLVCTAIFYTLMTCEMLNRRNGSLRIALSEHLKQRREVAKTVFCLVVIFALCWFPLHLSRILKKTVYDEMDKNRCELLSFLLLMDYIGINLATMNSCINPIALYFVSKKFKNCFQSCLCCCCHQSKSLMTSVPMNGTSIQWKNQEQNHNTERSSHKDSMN

[40] = Compound was evaluated for maximum time to reach Cmax after treatment with oral dose of 2 mgkg to male wistar rats; format: ADME, organism-based; parameters: dose 2 mgkg, route oral; conditions: rat, in vivo, 2 mg/kg; outline: as §2
[41] = Compound was evaluated for maximum time to reach Cmax after treatment with oral dose of 2 mgkg to female wistar rats; format: ADME, organism-based; parameters: dose 2 mgkg, route oral; conditions: rat, in vivo, 2 mg/kg; outline: as §2

In the case of `COc1ccc(C(=O)/C(Cc2cc(OC)c(OC)c(OC)c2)=C(\C(=O)[O-])c2ccc3nsnc3c2)cc1F.[Na+]`, the “Mean arterial blood pressure” value (Rattus norvegicus [1]) was 11 mmHg, the AUC0-12h ΔHR (Rattus norvegicus [2]) was -344 min-1·h and the AUC (Rattus norvegicus [3]) was 1630 ng·h/mL. It also gave an AUC0-12h ΔHR (Rattus norvegicus [4]) of -349 min-1·h, a pIC50 [5] of 6.80 and a clearance [6] of 1.67 mL/min/kg. For the same compound, the AUC0-12h ΔMA (Rattus norvegicus [7]) was -97 units·h, the AUC [8] was 4260 ng·h/mL and the AUC0-12h ΔHR (Rattus norvegicus [9]) was -260 min-1·h. The Vd [10] was 0.1 L/kg, the Vd [11] was 0.2 L/kg and the clearance [12] was 6.67 mL/min/kg. It also gave an AUC (Rattus norvegicus [13]) of 2500 ng·h/mL, an AUC (Rattus norvegicus [14]) of 21300 ng·h/mL and a half-life [15] of 96 min. The Tmax [16] was 30 min, the AUC [17] was 3300 ng·h/mL and the “Mean arterial blood pressure” value (Rattus norvegicus [18]) was 7 mmHg. For the same compound, the “Mean arterial blood pressure” value (Rattus norvegicus [19]) was 24 mmHg, the Kb (Oryctolagus cuniculus) was 1000 nM and the AUC0-12h ΔMA (Rattus norvegicus [20]) was -131 units·h. It also gave an AUC0-12h ΔHR (Rattus norvegicus [21]) of -413 min-1·h, an AUC0-12h ΔMA (Rattus norvegicus [22]) of -72 units·h and an AUC (Rattus norvegicus [23]) of 15400 ng·h/mL. For the same compound, the AUC0-12h ΔMA (Rattus norvegicus [24]) was -102 units·h, the clearance [25] was 5 mL/min/kg and the Vd [26] was 0.5 L/kg. The AUC0-12h ΔHR (Rattus norvegicus [27]) was -384 min-1·h, the AUC0-12h ΔHR (Rattus norvegicus [28]) was -341 min-1·h and the Cmax [29] was 1010 ng/mL. For the same compound, the AUC0-12h ΔMA (Rattus norvegicus [30]) was -131 units·h, the Cmax [31] was 3830 ng/mL and the AUC0-12h ΔMA (Rattus norvegicus [32]) was -93 units·h. The half-life [33] was 60 min, the AUC0-12h ΔHR (Rattus norvegicus [34]) was -356 min-1·h and the “Mean arterial blood pressure” value (Rattus norvegicus [35]) was 32 mmHg. It also gave a half-life [36] of 102 min, a Kb (Rattus norvegicus [37]) of 0.316 nM and a Cmax [38] of 3160 ng/mL. The AUC0-12h ΔMA (Rattus norvegicus [39]) was -99 units·h, the pIC50 (Endothelin-1 receptor) was 10.49 and the Tmax [40] was 30 min. The Tmax [41] was 30 min.

With `COc1ccc(C(=O)/C(Cc2cc(OC)c(OC)c(OC)c2)=C(\C(=O)O)c2ccc3c(c2)OCO3)cc1` [PD-156707 SODIUM] the pIC50 [5] was 6.47, the Kb (Oryctolagus cuniculus) was > 3160 nM and the Kb (Rattus norvegicus [37]) was 25.1 nM. For the same compound, the pIC50 (Endothelin-1 receptor) was 8.89.

Compound `COc1ccc(C(=O)/C(Cc2ccc3c(c2)CCO3)=C(\C(=O)O)c2ccc3nsnc3c2)cc1` has a pIC50 [5] of 5.85 and a pIC50 (Endothelin-1 receptor) of 8.47.
